Source: ChEMBL document CHEMBL1152560, “Substituted 2-arylbenzothiazoles as kinase inhibitors: hit-to-lead optimization” (Bioorg Med Chem, 2009)

Legend:
[1] = target: T1, Serine/threonine-protein kinase D2 (Homo sapiens) (UniProt Q9BZL6); assay: Residual activity of PRKD2 at 1 uM by microplate scintillation counting
T1 sequence (whole entry): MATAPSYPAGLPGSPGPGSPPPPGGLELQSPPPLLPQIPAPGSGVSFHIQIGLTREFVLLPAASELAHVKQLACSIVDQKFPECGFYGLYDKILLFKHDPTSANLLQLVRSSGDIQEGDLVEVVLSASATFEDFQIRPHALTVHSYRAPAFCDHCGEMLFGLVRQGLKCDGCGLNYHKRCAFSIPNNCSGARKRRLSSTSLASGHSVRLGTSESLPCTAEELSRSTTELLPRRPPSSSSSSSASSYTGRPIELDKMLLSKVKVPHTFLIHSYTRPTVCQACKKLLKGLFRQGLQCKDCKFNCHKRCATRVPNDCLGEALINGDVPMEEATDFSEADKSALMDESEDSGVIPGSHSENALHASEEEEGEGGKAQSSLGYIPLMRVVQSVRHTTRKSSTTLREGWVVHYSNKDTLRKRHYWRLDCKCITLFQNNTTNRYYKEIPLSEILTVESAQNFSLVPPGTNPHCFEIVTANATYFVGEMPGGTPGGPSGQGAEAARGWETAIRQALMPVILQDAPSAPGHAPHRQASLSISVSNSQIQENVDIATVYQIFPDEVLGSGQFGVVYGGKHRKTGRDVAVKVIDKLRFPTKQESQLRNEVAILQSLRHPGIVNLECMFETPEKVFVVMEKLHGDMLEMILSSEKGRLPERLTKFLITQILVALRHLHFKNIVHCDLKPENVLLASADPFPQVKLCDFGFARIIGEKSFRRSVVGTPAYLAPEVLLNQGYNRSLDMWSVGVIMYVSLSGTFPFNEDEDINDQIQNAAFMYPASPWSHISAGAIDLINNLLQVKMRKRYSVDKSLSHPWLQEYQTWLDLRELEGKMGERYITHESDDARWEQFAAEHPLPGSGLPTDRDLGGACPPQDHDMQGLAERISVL

[2] = target: Tyrosine-protein kinase CSK (Homo sapiens) (UniProt P41240); assay: Residual activity of CSK at 10 uM by microplate scintillation counting
Chain of Tyrosine-protein kinase CSK (Homo sapiens) (P41240 2-450 limits assumed): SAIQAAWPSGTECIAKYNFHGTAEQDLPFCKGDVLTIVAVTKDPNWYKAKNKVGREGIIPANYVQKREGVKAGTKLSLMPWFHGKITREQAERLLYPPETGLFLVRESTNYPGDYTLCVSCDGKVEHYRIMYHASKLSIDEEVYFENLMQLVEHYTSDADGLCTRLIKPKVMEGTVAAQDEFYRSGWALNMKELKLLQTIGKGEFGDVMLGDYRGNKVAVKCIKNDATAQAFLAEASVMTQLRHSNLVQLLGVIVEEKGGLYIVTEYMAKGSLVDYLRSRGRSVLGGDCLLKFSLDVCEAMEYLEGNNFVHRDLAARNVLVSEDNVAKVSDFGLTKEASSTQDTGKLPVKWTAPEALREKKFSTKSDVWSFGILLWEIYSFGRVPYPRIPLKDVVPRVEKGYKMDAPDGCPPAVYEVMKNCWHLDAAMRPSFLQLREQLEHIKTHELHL

[3] = target: Dual specificity tyrosine-phosphorylation-regulated kinase 1B (Homo sapiens) (UniProt Q9Y463); assay: Residual activity of DYRK1B at 1 uM by microplate scintillation counting
Chain of Dual specificity tyrosine-phosphorylation-regulated kinase 1B (Homo sapiens) (Q9Y463 whole entry, looked up): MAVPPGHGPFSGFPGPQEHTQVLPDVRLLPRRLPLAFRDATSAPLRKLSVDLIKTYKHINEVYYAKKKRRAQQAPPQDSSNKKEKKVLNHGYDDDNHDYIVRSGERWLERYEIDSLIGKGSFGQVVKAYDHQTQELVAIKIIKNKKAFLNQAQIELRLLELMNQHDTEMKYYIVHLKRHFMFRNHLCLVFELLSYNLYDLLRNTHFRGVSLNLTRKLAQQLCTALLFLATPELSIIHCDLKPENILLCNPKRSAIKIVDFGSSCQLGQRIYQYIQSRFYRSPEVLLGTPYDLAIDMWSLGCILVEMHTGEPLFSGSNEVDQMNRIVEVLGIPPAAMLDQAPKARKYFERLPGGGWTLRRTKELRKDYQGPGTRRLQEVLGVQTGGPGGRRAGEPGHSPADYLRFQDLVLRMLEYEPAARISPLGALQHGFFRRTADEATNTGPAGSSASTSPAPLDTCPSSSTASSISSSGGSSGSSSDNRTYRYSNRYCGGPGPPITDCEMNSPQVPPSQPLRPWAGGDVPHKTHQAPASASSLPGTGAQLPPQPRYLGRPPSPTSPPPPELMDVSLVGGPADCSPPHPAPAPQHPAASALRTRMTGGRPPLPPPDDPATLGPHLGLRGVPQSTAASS

[4] = target: T2, Tyrosine-protein kinase ITK/TSK (Homo sapiens) (UniProt Q08881); assay: Residual activity of ITK at 0.1 uM by microplate scintillation counting
T2 sequence (whole entry): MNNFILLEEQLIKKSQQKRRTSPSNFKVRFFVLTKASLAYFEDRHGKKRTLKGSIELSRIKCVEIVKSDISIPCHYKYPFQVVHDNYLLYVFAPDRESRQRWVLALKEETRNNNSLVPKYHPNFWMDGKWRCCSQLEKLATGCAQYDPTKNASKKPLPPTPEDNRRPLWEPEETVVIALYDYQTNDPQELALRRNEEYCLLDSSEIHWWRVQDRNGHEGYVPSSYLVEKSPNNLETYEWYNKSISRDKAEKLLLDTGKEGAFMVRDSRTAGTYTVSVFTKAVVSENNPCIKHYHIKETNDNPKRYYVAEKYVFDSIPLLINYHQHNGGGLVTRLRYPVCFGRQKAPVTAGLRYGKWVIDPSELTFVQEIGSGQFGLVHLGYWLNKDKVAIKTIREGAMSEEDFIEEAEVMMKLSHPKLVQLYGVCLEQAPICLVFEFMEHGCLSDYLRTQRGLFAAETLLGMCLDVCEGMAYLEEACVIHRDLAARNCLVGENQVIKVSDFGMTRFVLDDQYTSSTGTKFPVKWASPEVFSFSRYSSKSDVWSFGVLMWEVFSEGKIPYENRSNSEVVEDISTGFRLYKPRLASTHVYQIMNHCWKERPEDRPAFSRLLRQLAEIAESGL

[5] = target: T3, Platelet-derived growth factor receptor beta (Homo sapiens, UniProt P09619); assay: Residual activity of PDGFRbeta at 0.1 uM by microplate scintillation counting
T3 sequence (P09619 whole entry): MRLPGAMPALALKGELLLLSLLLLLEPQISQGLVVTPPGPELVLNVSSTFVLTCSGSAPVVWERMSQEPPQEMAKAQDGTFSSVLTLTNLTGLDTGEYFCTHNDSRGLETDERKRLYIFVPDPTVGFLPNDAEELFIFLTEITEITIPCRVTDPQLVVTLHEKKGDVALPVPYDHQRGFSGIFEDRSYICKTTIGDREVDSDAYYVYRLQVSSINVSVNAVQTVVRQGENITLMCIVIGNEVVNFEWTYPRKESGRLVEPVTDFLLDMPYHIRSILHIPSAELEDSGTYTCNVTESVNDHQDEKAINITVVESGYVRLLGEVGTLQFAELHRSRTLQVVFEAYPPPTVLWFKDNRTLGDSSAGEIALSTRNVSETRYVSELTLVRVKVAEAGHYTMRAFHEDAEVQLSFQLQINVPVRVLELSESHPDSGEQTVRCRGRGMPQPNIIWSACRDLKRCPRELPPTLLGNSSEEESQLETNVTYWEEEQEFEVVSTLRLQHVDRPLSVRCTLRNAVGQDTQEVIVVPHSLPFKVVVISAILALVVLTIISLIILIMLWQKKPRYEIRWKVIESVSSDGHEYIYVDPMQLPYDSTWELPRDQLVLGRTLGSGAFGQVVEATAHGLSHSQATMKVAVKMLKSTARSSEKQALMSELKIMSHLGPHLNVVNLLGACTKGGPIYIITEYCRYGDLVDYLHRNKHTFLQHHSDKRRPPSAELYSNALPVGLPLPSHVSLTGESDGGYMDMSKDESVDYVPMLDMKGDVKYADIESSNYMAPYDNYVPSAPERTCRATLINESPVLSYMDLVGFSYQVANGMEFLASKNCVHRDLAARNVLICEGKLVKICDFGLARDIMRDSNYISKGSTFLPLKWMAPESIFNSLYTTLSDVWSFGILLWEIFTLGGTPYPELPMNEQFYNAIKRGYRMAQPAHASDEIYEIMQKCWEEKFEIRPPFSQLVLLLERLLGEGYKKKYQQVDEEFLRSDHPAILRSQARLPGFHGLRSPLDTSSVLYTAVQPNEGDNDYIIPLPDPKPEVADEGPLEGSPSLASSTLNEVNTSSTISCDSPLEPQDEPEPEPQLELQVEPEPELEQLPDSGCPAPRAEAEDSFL

[6] = target: Homeodomain-interacting protein kinase 3 (Homo sapiens) (UniProt Q9H422); assay: Residual activity of HIPK3 at 0.1 uM by microplate scintillation counting
Chain of Homeodomain-interacting protein kinase 3 (Homo sapiens) (Q9H422 whole entry, looked up): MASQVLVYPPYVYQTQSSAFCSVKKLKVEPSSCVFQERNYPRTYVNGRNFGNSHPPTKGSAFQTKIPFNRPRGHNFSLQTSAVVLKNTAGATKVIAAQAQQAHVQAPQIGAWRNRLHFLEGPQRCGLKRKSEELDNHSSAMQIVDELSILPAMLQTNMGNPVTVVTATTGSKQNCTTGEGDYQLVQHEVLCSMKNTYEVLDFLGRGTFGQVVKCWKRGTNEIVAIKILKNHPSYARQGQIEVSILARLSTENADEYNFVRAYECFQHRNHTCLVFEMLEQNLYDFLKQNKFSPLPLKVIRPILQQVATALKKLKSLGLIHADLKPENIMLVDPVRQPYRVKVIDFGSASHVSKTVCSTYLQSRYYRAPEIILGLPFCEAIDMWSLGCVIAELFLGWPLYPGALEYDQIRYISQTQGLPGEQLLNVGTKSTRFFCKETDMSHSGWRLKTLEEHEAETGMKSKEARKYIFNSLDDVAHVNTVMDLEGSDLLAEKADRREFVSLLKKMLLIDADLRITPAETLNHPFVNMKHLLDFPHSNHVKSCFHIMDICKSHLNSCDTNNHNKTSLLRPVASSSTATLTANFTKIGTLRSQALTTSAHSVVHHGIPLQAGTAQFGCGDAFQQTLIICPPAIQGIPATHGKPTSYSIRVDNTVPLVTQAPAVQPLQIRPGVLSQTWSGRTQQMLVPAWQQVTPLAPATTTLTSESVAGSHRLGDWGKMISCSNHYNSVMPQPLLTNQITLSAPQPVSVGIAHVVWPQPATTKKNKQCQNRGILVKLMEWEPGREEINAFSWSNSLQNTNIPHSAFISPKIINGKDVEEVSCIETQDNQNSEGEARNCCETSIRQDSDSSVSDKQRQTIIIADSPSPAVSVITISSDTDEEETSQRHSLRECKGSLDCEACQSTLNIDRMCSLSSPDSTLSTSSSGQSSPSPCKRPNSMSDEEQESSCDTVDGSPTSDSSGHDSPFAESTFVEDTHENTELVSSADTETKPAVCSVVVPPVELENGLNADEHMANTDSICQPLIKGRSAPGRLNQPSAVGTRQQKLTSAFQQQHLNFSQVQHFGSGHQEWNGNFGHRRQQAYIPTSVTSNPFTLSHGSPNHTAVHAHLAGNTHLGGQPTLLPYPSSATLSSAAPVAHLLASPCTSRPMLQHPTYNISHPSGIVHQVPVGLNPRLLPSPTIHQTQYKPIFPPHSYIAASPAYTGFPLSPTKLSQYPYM

[7] = target: Serine/threonine-protein kinase PAK 6 (Homo sapiens) (UniProt Q9NQU5); assay: Residual activity of PAK6 at 0.1 uM by microplate scintillation counting
[8] = target: T3, Platelet-derived growth factor receptor beta; assay: Inhibition of PDGFRbeta by microplate scintillation counting
Method in brief: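 Substrates: tetra(LRRWSLG) for Aurora A/B; poly(Ala,Glu,Lys,Tyr)6:2:5:1 for PDGFRβ; poly(Glu,Tyr)4:1 for TIE2 and VEGFR2. Stopped with 2% H3PO4.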

[9] = target: Serine/threonine-protein kinase 24 (Homo sapiens) (UniProt Q9Y6E0); assay: Residual activity of MST3 at 0.1 uM by microplate scintillation counting
Chain of Serine/threonine-protein kinase 24 (Homo sapiens) (Q9Y6E0 whole entry, looked up): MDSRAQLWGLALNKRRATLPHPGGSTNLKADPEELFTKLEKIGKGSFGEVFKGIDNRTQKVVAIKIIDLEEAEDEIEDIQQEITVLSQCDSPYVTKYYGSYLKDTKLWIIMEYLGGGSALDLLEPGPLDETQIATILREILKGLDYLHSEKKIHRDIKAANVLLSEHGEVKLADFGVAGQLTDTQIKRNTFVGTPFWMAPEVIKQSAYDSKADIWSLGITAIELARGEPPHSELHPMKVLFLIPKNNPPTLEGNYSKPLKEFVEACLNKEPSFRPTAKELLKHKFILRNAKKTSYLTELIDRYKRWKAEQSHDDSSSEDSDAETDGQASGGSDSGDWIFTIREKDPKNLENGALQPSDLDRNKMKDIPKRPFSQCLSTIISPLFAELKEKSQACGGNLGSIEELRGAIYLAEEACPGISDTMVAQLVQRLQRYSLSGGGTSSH

[10] = target: CDK1/Cyclin E (Homo sapiens) (UniProt P06493+P24864); assay: Residual activity of CDK1/Cyclin E at 1 uM by microplate scintillation counting; type: protein-complex assay
Chain of CDK1/Cyclin E (Homo sapiens) (P06493 whole entry, looked up): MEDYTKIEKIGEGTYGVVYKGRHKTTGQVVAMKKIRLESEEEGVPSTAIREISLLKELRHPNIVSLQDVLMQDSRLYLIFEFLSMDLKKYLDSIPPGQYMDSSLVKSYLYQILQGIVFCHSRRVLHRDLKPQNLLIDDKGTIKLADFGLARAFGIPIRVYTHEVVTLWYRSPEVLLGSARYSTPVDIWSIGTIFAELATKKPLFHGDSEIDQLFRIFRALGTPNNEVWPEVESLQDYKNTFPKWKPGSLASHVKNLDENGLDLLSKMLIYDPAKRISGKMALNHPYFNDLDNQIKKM
Chain of CDK1/Cyclin E (Homo sapiens) (P24864 whole entry, looked up): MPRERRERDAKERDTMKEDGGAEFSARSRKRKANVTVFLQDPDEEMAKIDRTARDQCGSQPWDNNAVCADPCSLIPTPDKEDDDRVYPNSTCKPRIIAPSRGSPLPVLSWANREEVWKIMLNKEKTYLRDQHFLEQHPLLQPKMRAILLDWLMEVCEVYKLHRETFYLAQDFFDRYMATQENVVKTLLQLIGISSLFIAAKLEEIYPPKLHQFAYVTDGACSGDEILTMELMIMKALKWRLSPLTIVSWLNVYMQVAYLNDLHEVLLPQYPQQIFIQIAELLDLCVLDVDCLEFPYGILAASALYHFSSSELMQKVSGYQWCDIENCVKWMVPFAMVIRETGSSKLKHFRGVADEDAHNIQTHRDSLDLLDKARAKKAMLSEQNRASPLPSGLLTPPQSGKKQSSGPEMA

Structure (SMILES)	residual activity [1] [%]	residual activity [2] [%]	residual activity [3] [%]	residual activity [4] [%]	residual activity [5] [%]	residual activity [6] [%]	residual activity [7] [%]	IC50 [8] [µM]	residual activity [9] [%]	residual activity [10] [%]
COc1cc2c(Oc3ccc(-c4nc5ccccc5s4)cc3F)ncnc2cc1OCCCN1CCN(C)CC1	90	3	95	107	95	93	98	6.1	104	90
COc1cc2c(Oc3ccc(-c4nc5ccccc5s4)cc3)ncnc2cc1OCCCN1CCCC1	94	17	98	98	95	92	99	7.7	98	85
COc1cc2c(Oc3ccc(-c4nc5ccccc5s4)cc3)ncnc2cc1OCCCN1CCN(C)CC1	82	18	105	99	94	88	69	3.5	103	88
